Where a SMILES comes first, the peptide text is derived from it. The star is where a group is joined. X1 = C[C@H](Cn1cnc2c(N)ncnc21)OCP(=O)(O)OCCS*; Palmitoyl = CCCCCCCCCCCCCCCC(=O)*
Experiments:
HBV = assay: Anti-HBV efficacy, HBV DNA in supernatant of HepAD38 cells by qPCR; format: cell-based; conditions: Hepatitis B virus, HePAD38, 96 h, read-out: IC50, HBV production
[1] = format: physicochemical; conditions: addition of PBS (final 1x PBS) to 5 mM solution; 10 ul 10x PBS to 100 ul
Procedure, shortened: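 Aqueous prodrug solutions, brought to pH 7.4 after purification, were gelled by adding 10× PBS at a 10:1 solution-to-buffer ratio to reach 1× PBS. Gel formation and the critical gelation concentration were judged by a simple vial-inversion test across prodrug concentrations.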

[2] = Free TFV release / prodrug stability with or without dithiothreitol; format: physicochemical; conditions: 100 μM in 1x PBS, 10 mM DTT, 37 °C; for TFV released by 24 hours with DTT: RP-HPLC and ESI MS
[3] = Critical micellization concentration by Nile red encapsulation assay; format: physicochemical; conditions: fluorescence ratio 635 nm vs 660 nm, aqueous, n = 3
Procedure, shortened: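 Critical micellization concentration was read on a fluorometer as the concentration where the ratio of fluorescence at 635 nm (encapsulated Nile red) to 660 nm (free Nile red) shifted. Measurements were made in aqueous prodrug solutions, and data are mean ± SD of 3.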

[4] = Instantaneous gelation on injection into PBS; format: physicochemical; conditions: 10 mM solution assembled with 10 mM Nile red, injected into 10x PBS
[5] = In vitro gel release of TFV-PA from hydrogel depots; format: physicochemical
Procedure, shortened: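 Hydrogels were made from 5 and 10 mM prodrug solutions and aged at 37 °C under a fixed volume of PBS release medium. Supernatant was collected and replaced at set time points up to day 30 and analysed by analytical RP-HPLC. Release is given as nanomoles and as percent of conjugate in the original gel, mean ± SD, n = 3.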

[6] = Nanobelt width by negatively stained transmission electron microscopy; format: physicochemical; conditions: TEM, 1 mM concentration, mean ± SD, n = 35
Procedure, shortened: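 Samples were pH 7.4 aqueous solutions (1 mM shown), negatively stained and imaged by TEM. Nanobelt widths were measured from the images and reported as mean ± SD over 35 measurements.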

Compound: C[C@H](Cn1cnc2c(N)ncnc21)OCP(=O)(O)O [TFV, tenofovir]
- IC50 (HBV): 1100 nM

Compound: CCCCCCCCCCCCCCCC(=O)N[C@H](C(=O)N[C@H](C(=O)N[C@@H](CSSCCOP(=O)(O)CO[C@H](C)Cn1cnc2c(N)ncnc21)C(=O)N[C@@H](CCC(=O)O)C(=O)O)C(C)C)C(C)C [TFV-PA2] (Palmitoyl-VVC(X1)E-OH; C-terminus assumed)
- gel formation of 5 mM solution [1]: weak gel formation
- TFV released after 1 hour with DTT ([2]; 1 hour, RP-HPLC, n = 3): more than 90%
- TFV released by 24 hours with DTT [2]: all TFV released
- critical micellization concentration (CMC) [3]: 51 µM
- gelation upon injection [4]: formed gels instantly upon injection
- average concentration in the release supernatant, 5 mM gels ([5]; 5 mM hydrogel, 37 °C, PBS release medium, RP-HPLC): 361 ± 91 µM
- percent release on day 14, 5 mM gel ([5]; 5 mM hydrogel, 37 °C, PBS release medium, RP-HPLC, day 14, n = 3): 56%
- prodrug released on day 14, 5 mM gel ([5]; 5 mM hydrogel, 37 °C, PBS release medium, day 14, mean ± SD): 126 ± 7 nmol
- average concentration in the release supernatant, 10 mM gels ([5]; 10 mM hydrogel, 37 °C, PBS release medium, RP-HPLC): 619 ± 268 µM
- percent release on day 14, 10 mM gel ([5]; 10 mM hydrogel, 37 °C, PBS release medium, RP-HPLC, day 14, n = 3): 48%
- prodrug released on day 14, 10 mM gel ([5]; 10 mM hydrogel, 37 °C, PBS release medium, day 14, mean ± SD): 217 ± 12 nmol
- initial prodrugs released from hydrogel by day 14 ([5]; hydrogels aged at 37 °C with PBS release medium, RP-HPLC, day 14): about 50%
- nanobelt width [6]: 11.8 ± 1.3 nm

Compound: CCCCCCCCCCCCCCCC(=O)N[C@H](C(=O)N[C@H](C(=O)N[C@H](C(=O)N[C@@H](CSSCCOP(=O)(O)CO[C@H](C)Cn1cnc2c(N)ncnc21)C(=O)N[C@@H](CCC(=O)O)C(=O)O)C(C)C)C(C)C)C(C)C [TFV-PA3] (Palmitoyl-VVVC(X1)E-OH; C-terminus assumed)
- gel formation of 5 mM solution [1]: robust gel formation
- TFV released after 4 hours with DTT ([2]; 4 hours, RP-HPLC, n = 3): more than 70%
- TFV released by 24 hours with DTT [2]: all TFV released
- critical micellization concentration (CMC) [3]: 8 µM
- gelation upon injection [4]: formed gels instantly upon injection
- percent released on day 30, 5 mM hydrogels ([5]; 5 mM hydrogel, 37 °C, PBS release medium, RP-HPLC, day 30, mean ± SD, n = 3): 16.3 ± 1.3%
- prodrug released on day 30, 5 mM hydrogels ([5]; 5 mM hydrogel, 37 °C, PBS release medium, day 30, mean ± SD): 36.7 ± 3.0 nmol
- percent released on day 30, 10 mM hydrogels ([5]; 10 mM hydrogel, 37 °C, PBS release medium, RP-HPLC, day 30, mean ± SD, n = 3): 6.1 ± 0.5%
- average concentration of release supernatant from day 8 onwards, 10 mM gels ([5]; 10 mM hydrogel, 37 °C, PBS release medium, day 8 onwards): 13.3 ± 4.2 µM
- prodrug released on day 30, 10 mM hydrogels ([5]; 10 mM hydrogel, 37 °C, PBS release medium, day 30, mean ± SD): 27.3 ± 2.2 nmol
- initial prodrugs retained in hydrogel on day 30 ([5]; hydrogels aged at 37 °C with PBS release medium, RP-HPLC, day 30): more than 80%
- nanobelt width [6]: 18.9 ± 3.0 nm
